Series [1] has as its system Mus musculus. The series is described as follows: Antidepressant activity in po dosed ICEM:CET (SPF Caw) mouse assessed as antagonism of reserpine-induced hypothermia administered via gavage 30 mins before reserpine challenge measured 4 hrs after reserpine treatment. The class given is functional. In a few lines: (§1)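 Groups of ten male mice (18-22 g), fasted 9 h with water until 2 h pre-test. Oral gavage in 0.5% Methocel at doses below the 25 mg/kg screen, 30 min before reserpine 2.5 mg/kg ip. Blepharospasm scored blind at 1 h, rectal temperature at 4 h. ED50 estimated by eye-fit linear plots on semilogarithmic paper.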

Series [2] has as its system Mus musculus. The series is described as follows: Anticonvulsant activity in po dosed ICEM:CET (SPF Caw) mouse assessed as antagonism of pentylenetetrazole-induced flexor-extensor tonic convulsions administered via gavage 30 mins before pentylenetetrazole challenge. The class given is functional. In short, it runs like this: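 Male mice, 18-22 g, dosed orally by gavage in 0.5% Methocel (0.1 mL/10 g), starting at a 50 mg/kg screening dose, then graded doses. Pentylenetetrazole 130 mg/kg ip given 30 min later. Ten mice per dose and for controls. Dose preventing flexor-extensor tonic convulsions in 50% of animals read from dose-response curves (ED50).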

Series [3] deals with Mus musculus. The series is described as follows: Antidepressant activity in po dosed ICEM:CET (SPF Caw) mouse assessed as antagonism of reserpine-induced blepharospasm administered via gavage 30 mins before reserpine challenge measured 1 hr after reserpine treatment. Format: functional. As to conditions: Mus musculus, ICEM:CET(SPF Caw), po; read-out: ED50. In a few lines:
as §1

The nature of series [4]: Orientative acute toxicity in po dosed ICEM:CET (SPF Caw) mouse administered via gavage measured for 60 mins after drug dosing by Irwin's test. The class given is organism-based. As to conditions: ICEM:CET (SPF Caw), in vivo. In a few lines: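 Male ICEM:CET (SPF Caw) mice, 18-22 g. Oral gavage, suspended or dissolved in 0.5% Methocel at 0.1 mL/10 g body weight. Doses of at least 25, 50, 100, 200, 400 and 800 mg/kg, four animals per dose. Animals were observed closely for 60 min after dosing during Irwin's symptomatologic test, and an approximate LD50 was estimated.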

The mark [5] stands for this setting: Mus musculus, ICEM:CET(SPF Caw), po, read-out: ED50.

A word on the ED50: it is the dose that gives a 50% effect, or the effect in half of the subjects. One may read the LD50 as the dose at which mortality reaches 50%.

`CNC1CN(C2c3ccccc3C=Cc3ccccc32)C1`: the results for the ED50 in the series on Mus musculus [1] (setting [5]), in the series with Mus musculus [2] (setting [5]) and with Mus musculus [3] were more than 25 mg/kg, more than 50 mg/kg and more than 25 mg/kg, respectively. For the same compound, the LD50 at 1 h in series [4] came out at 200 mg/kg.

`CNC1CN(C2CCCCc3ccccc32)C1` (stereo unspecified): the ED50 was more than 25 mg/kg in the series with Mus musculus [1] (setting [5]), 48 mg/kg in the series on Mus musculus [2] (setting [5]) and more than 25 mg/kg with Mus musculus [3]. In series [4], this compound gave an LD50 at 1 h of 400 mg/kg.

For the compound `CN(C)C1CN(C2c3ccccc3CCc3ccccc32)C1`, the 50% effective dose (ED50) in the series on Mus musculus [1] (setting [5]) was found to be 12.5 mg/kg; in the series on Mus musculus [2] (setting [5]), 21.5 mg/kg; in the series with Mus musculus [3], 7 mg/kg. For the same compound, the 50% lethal dose (LD50) at 1 h in series [4] came to 400 mg/kg.

As to `CNC1CN(C2c3ccccc3CCc3ccccc32)C1C` (stereo unspecified), the ED50 in the series with Mus musculus [1] (setting [5]) came out at 10.5 mg/kg; in the series with Mus musculus [2] (setting [5]) it was 25 mg/kg; with Mus musculus [3], 9 mg/kg. This compound also had an LD50 at 1 h in series [4] of 400 mg/kg.

With `CNC1CN(C2c3ccccc3C3(CC3)c3ccccc32)C1`, the ED50 is 11.4 mg/kg with Mus musculus [1] (setting [5]), 18.5 mg/kg in the series on Mus musculus [2] (setting [5]) and 4.4 mg/kg in the series with Mus musculus [3]. The LD50 at 1 h in series [4] stood at 200 mg/kg.

Regarding `CN(C)C1CN(C2c3ccccc3CSc3ccccc32)C1` (stereo unspecified), the ED50 in the series with Mus musculus [1] (setting [5]) was more than 25 mg/kg; in the series with Mus musculus [2] (setting [5]), 19 mg/kg; with Mus musculus [3] it was more than 25 mg/kg. The compound further showed an LD50 at 1 h in series [4] of 400 mg/kg.

For the compound `CN(CC(=O)c1ccccc1)C1CN(C2c3ccccc3CCc3ccccc32)C1`, the ED50 with Mus musculus [1] (setting [5]) was more than 25 mg/kg; with Mus musculus [2] (setting [5]), 46.8 mg/kg; in the series on Mus musculus [3], 15 mg/kg. The compound also showed a median lethal dose (LD50) at 1 h in series [4] of more than 800 mg/kg.

For `CC(C)(C)NC1CN(C2c3ccccc3CCc3ccccc32)C1`, the ED50 in the series with Mus musculus [1] (setting [5]) was more than 25 mg/kg; in the series on Mus musculus [2] (setting [5]) it was 28.7 mg/kg; with Mus musculus [3], more than 25 mg/kg. In addition, in series [4], the LD50 at 1 h is 400 mg/kg.

Regarding `c1ccc2c(c1)CCc1ccccc1C2N1CCNCC1`, the ED50 is more than 25 mg/kg in the series with Mus musculus [1] (setting [5]), more than 50 mg/kg with Mus musculus [2] (setting [5]) and 24 mg/kg with Mus musculus [3]. The LD50 at 1 h in series [4] was 50 mg/kg.

Consider `CNC1CN(C2c3ccccc3COc3ccccc32)C1.O=C(O)/C=C/C(=O)O` (single isomer, unassigned; (+)), for which the ED50 in the series with Mus musculus [1] was determined as 4.9 mg/kg; in the series on Mus musculus [2], 14 mg/kg; with Mus musculus [3] it was 1 mg/kg. The compound also came in with an LD50 at 1 h in series [4] of 200 mg/kg.

Take `CC(Cc1ccccc1)NC1CN(C2c3ccccc3CCc3ccccc32)C1` (stereo unspecified): the results for the ED50 in the series with Mus musculus [1] (setting [5]), in the series with Mus musculus [2] (setting [5]) and in the series with Mus musculus [3] were more than 25 mg/kg, more than 50 mg/kg and more than 25 mg/kg, respectively. The same compound had an LD50 at 1 h in series [4] of more than 800 mg/kg.

For the compound `CN(C)C1CN(C2c3ccccc3CCc3ccc(Cl)cc32)C1` (stereo unspecified), the figures for the 50% effective dose (ED50) in the series on Mus musculus [1] (setting [5]), with Mus musculus [2] (setting [5]) and in the series on Mus musculus [3] were 8.6 mg/kg, 29.9 mg/kg and 12.5 mg/kg, respectively. The compound also registered an LD50 at 1 h in series [4] of 400 mg/kg.

As for `CN(C)C1CN(C2c3ccccc3COc3ccccc32)C1` (stereo unspecified), the 50% effective dose (ED50) was 23 mg/kg in the series with Mus musculus [1] (setting [5]), 28.5 mg/kg with Mus musculus [2] (setting [5]) and 5.6 mg/kg with Mus musculus [3]. In series [4], this compound registered an LD50 at 1 h of 100 mg/kg.

On to `CNC1CN(C2c3ccccc3COc3ccc(OC)cc32)C1` (stereo unspecified), for which the ED50 in the series with Mus musculus [1] (setting [5]) is more than 25 mg/kg; in the series with Mus musculus [2] (setting [5]), 45.8 mg/kg; in the series with Mus musculus [3] it was more than 25 mg/kg. The compound further returned an LD50 at 1 h in series [4] of 200 mg/kg.

On to `CNC1CN(C(c2ccccc2)c2ccccc2)C1`, for which the results for the ED50 in the series with Mus musculus [1] (setting [5]), in the series on Mus musculus [2] (setting [5]) and with Mus musculus [3] were more than 25 mg/kg, 9.6 mg/kg and 3.5 mg/kg, respectively. The same compound came in with an LD50 at 1 h in series [4] of 200 mg/kg.

For `CN(C(N)=O)C1CN(C2c3ccccc3CCc3ccccc32)C1`, the figures for the ED50 in the series with Mus musculus [1] (setting [5]), in the series on Mus musculus [2] (setting [5]) and in the series with Mus musculus [3] were 12.5 mg/kg, more than 12.5 mg/kg and more than 12.5 mg/kg, respectively. Further, the LD50 at 1 h in series [4] stood at 400 mg/kg.

For the compound `CNC1CN(C2c3ccccc3CSc3ccc(OC)cc32)C1` (stereo unspecified), the ED50 with Mus musculus [1] (setting [5]) was more than 25 mg/kg; with Mus musculus [2] (setting [5]), more than 50 mg/kg; in the series with Mus musculus [3], 21.8 mg/kg. For the same compound, the LD50 at 1 h in series [4] was found to be 400 mg/kg.

For `CN(C)C1CN(C2c3ccccc3COc3ccc(Cl)cc32)C1` (stereo unspecified), the ED50 is more than 25 mg/kg with Mus musculus [1] (setting [5]), more than 50 mg/kg with Mus musculus [2] (setting [5]) and more than 25 mg/kg in the series on Mus musculus [3]. In addition, the LD50 at 1 h in series [4] worked out at 100 mg/kg.

With `CN(C)C1CN(C2c3ccccc3C3(CC3)c3ccccc32)C1`, the ED50 with Mus musculus [1] (setting [5]) amounted to 16.5 mg/kg; in the series on Mus musculus [2] (setting [5]), 24.3 mg/kg; in the series on Mus musculus [3], 7.2 mg/kg. In series [4], the LD50 at 1 h was 200 mg/kg.

The values above are taken from ChEMBL document CHEMBL3227978, “Azetidine derivatives of tricyclic antidepressant agents” (J Med Chem, 1979).
